Results: article PMC5621377 (Clinical cancer research : an official journal of the …, 2016)

Test system: patients with Rb+ advanced solid tumors or lymphomas
Assay: Safety assessments, adverse events
Type: in vivo, human
In short: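 Oral test compound given daily 3-weeks-on/1-week-off in 28-day cycles, with doses escalated by a Bayesian logistic regression model with overdose control. Safety assessments, including ECGs, were done at baseline and at regular intervals. AEs were graded by CTCAE v4.0 and classed as suspected related to treatment. All patients dosed at least once were included; summaries were descriptive per dose level.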

[1] = 50 mg 3-weeks-on/1-week-off, n = 4
[2] = 70 mg 3-weeks-on/1-week-off, n = 2
[3] = 140 mg 3-weeks-on/1-week-off, n = 4
[4] = 260 mg 3-weeks-on/1-week-off, n = 4
[5] = 280 mg 3-weeks-on/1-week-off, n = 4
[6] = 350 mg 3-weeks-on/1-week-off, n = 5
[7] = 400 mg 3-weeks-on/1-week-off, n = 5

## CN(C)C(=O)c1cc2cnc(Nc3ccc(N4CCNCC4)cn3)nc2n1C1CCCC1 [ribociclib]
[1]
  Anemia, Grade 3/4, AE suspected related to study treatment: 0 n (%)
  Anemia, Grade All, AE suspected related to study treatment: 0 n (%)
  Appetite decreased, Grade 3/4, AE suspected related to study treatment: 0 n (%)
  Appetite decreased, Grade All, AE suspected related to study treatment: 0 n (%)
  Blood creatinine increased, Grade 3/4, AE suspected related to study treatment: 0 n (%)
  Blood creatinine increased, Grade All, AE suspected related to study treatment: 0 n (%)
  Diarrhea, Grade 3/4, AE suspected related to study treatment: 0 n (%)
  Diarrhea, Grade All, AE suspected related to study treatment: 0 n (%)
  Fatigue, Grade 3/4, AE suspected related to study treatment: 0 n (%)
  Fatigue, Grade All, AE suspected related to study treatment: 2 (50) n (%)
  Leukopenia, Grade 3/4, AE suspected related to study treatment: 0 n (%)
  Leukopenia, Grade All, AE suspected related to study treatment: 0 n (%)
  Lymphopenia, Grade 3/4, AE suspected related to study treatment: 0 n (%)
  Lymphopenia, Grade All, AE suspected related to study treatment: 0 n (%)
  Nausea, Grade 3/4, AE suspected related to study treatment: 0 n (%)
  Nausea, Grade All, AE suspected related to study treatment: 0 n (%)
  Neutropenia, Grade 3/4, AE suspected related to study treatment: 0 n (%)
  Neutropenia, Grade All, AE suspected related to study treatment: 0 n (%)
  Thrombocytopenia, Grade 3/4, AE suspected related to study treatment: 0 n (%)
  Thrombocytopenia, Grade All, AE suspected related to study treatment: 0 n (%)
  Vomiting, Grade 3/4, AE suspected related to study treatment: 0 n (%)
  Vomiting, Grade All, AE suspected related to study treatment: 0 n (%)
[2]
  Anemia, Grade 3/4, AE suspected related to study treatment: 0 n (%)
  Anemia, Grade All, AE suspected related to study treatment: 0 n (%)
  Appetite decreased, Grade 3/4, AE suspected related to study treatment: 0 n (%)
  Appetite decreased, Grade All, AE suspected related to study treatment: 0 n (%)
  Blood creatinine increased, Grade 3/4, AE suspected related to study treatment: 0 n (%)
  Blood creatinine increased, Grade All, AE suspected related to study treatment: 0 n (%)
  Diarrhea, Grade 3/4, AE suspected related to study treatment: 0 n (%)
  Diarrhea, Grade All, AE suspected related to study treatment: 0 n (%)
  Fatigue, Grade 3/4, AE suspected related to study treatment: 0 n (%)
  Fatigue, Grade All, AE suspected related to study treatment: 2 (100) n (%)
  Leukopenia, Grade 3/4, AE suspected related to study treatment: 0 n (%)
  Leukopenia, Grade All, AE suspected related to study treatment: 0 n (%)
  Lymphopenia, Grade 3/4, AE suspected related to study treatment: 0 n (%)
  Lymphopenia, Grade All, AE suspected related to study treatment: 0 n (%)
  Nausea, Grade 3/4, AE suspected related to study treatment: 0 n (%)
  Nausea, Grade All, AE suspected related to study treatment: 1 (50) n (%)
  Neutropenia, Grade 3/4, AE suspected related to study treatment: 0 n (%)
  Neutropenia, Grade All, AE suspected related to study treatment: 0 n (%)
  Thrombocytopenia, Grade 3/4, AE suspected related to study treatment: 0 n (%)
  Thrombocytopenia, Grade All, AE suspected related to study treatment: 0 n (%)
  Vomiting, Grade 3/4, AE suspected related to study treatment: 0 n (%)
  Vomiting, Grade All, AE suspected related to study treatment: 1 (50) n (%)
[3]
  Anemia, Grade 3/4, AE suspected related to study treatment: 0 n (%)
  Anemia, Grade All, AE suspected related to study treatment: 0 n (%)
  Appetite decreased, Grade 3/4, AE suspected related to study treatment: 0 n (%)
  Appetite decreased, Grade All, AE suspected related to study treatment: 1 (25) n (%)
  Blood creatinine increased, Grade 3/4, AE suspected related to study treatment: 0 n (%)
  Blood creatinine increased, Grade All, AE suspected related to study treatment: 0 n (%)
  Diarrhea, Grade 3/4, AE suspected related to study treatment: 0 n (%)
  Diarrhea, Grade All, AE suspected related to study treatment: 0 n (%)
  Fatigue, Grade 3/4, AE suspected related to study treatment: 0 n (%)
  Fatigue, Grade All, AE suspected related to study treatment: 3 (75) n (%)
  Leukopenia, Grade 3/4, AE suspected related to study treatment: 0 n (%)
  Leukopenia, Grade All, AE suspected related to study treatment: 0 n (%)
  Lymphopenia, Grade 3/4, AE suspected related to study treatment: 0 n (%)
  Lymphopenia, Grade All, AE suspected related to study treatment: 0 n (%)
  Nausea, Grade 3/4, AE suspected related to study treatment: 0 n (%)
  Nausea, Grade All, AE suspected related to study treatment: 0 n (%)
  Neutropenia, Grade 3/4, AE suspected related to study treatment: 0 n (%)
  Neutropenia, Grade All, AE suspected related to study treatment: 0 n (%)
  Thrombocytopenia, Grade 3/4, AE suspected related to study treatment: 0 n (%)
  Thrombocytopenia, Grade All, AE suspected related to study treatment: 0 n (%)
  Vomiting, Grade 3/4, AE suspected related to study treatment: 0 n (%)
  Vomiting, Grade All, AE suspected related to study treatment: 0 n (%)
[4]
  Anemia, Grade 3/4, AE suspected related to study treatment: 0 n (%)
  Anemia, Grade All, AE suspected related to study treatment: 0 n (%)
  Appetite decreased, Grade 3/4, AE suspected related to study treatment: 0 n (%)
  Appetite decreased, Grade All, AE suspected related to study treatment: 0 n (%)
  Blood creatinine increased, Grade 3/4, AE suspected related to study treatment: 0 n (%)
  Blood creatinine increased, Grade All, AE suspected related to study treatment: 0 n (%)
  Diarrhea, Grade 3/4, AE suspected related to study treatment: 0 n (%)
  Diarrhea, Grade All, AE suspected related to study treatment: 0 n (%)
  Fatigue, Grade 3/4, AE suspected related to study treatment: 0 n (%)
  Fatigue, Grade All, AE suspected related to study treatment: 4 (100) n (%)
  Leukopenia, Grade 3/4, AE suspected related to study treatment: 0 n (%)
  Leukopenia, Grade All, AE suspected related to study treatment: 1 (25) n (%)
  Lymphopenia, Grade 3/4, AE suspected related to study treatment: 0 n (%)
  Lymphopenia, Grade All, AE suspected related to study treatment: 2 (50) n (%)
  Nausea, Grade 3/4, AE suspected related to study treatment: 0 n (%)
  Nausea, Grade All, AE suspected related to study treatment: 0 n (%)
  Neutropenia, Grade 3/4, AE suspected related to study treatment: 0 n (%)
  Neutropenia, Grade All, AE suspected related to study treatment: 0 n (%)
  Thrombocytopenia, Grade 3/4, AE suspected related to study treatment: 0 n (%)
  Thrombocytopenia, Grade All, AE suspected related to study treatment: 0 n (%)
  Vomiting, Grade 3/4, AE suspected related to study treatment: 0 n (%)
  Vomiting, Grade All, AE suspected related to study treatment: 0 n (%)
[5]
  Anemia, Grade 3/4, AE suspected related to study treatment: 0 n (%)
  Anemia, Grade All, AE suspected related to study treatment: 0 n (%)
  Appetite decreased, Grade 3/4, AE suspected related to study treatment: 0 n (%)
  Appetite decreased, Grade All, AE suspected related to study treatment: 2 (50) n (%)
  Blood creatinine increased, Grade 3/4, AE suspected related to study treatment: 0 n (%)
  Blood creatinine increased, Grade All, AE suspected related to study treatment: 0 n (%)
  Diarrhea, Grade 3/4, AE suspected related to study treatment: 0 n (%)
  Diarrhea, Grade All, AE suspected related to study treatment: 1 (25) n (%)
  Fatigue, Grade 3/4, AE suspected related to study treatment: 0 n (%)
  Fatigue, Grade All, AE suspected related to study treatment: 1 (25) n (%)
  Leukopenia, Grade 3/4, AE suspected related to study treatment: 0 n (%)
  Leukopenia, Grade All, AE suspected related to study treatment: 1 (25) n (%)
  Lymphopenia, Grade 3/4, AE suspected related to study treatment: 1 (25) n (%)
  Lymphopenia, Grade All, AE suspected related to study treatment: 1 (25) n (%)
  Nausea, Grade 3/4, AE suspected related to study treatment: 0 n (%)
  Nausea, Grade All, AE suspected related to study treatment: 2 (50) n (%)
  Neutropenia, Grade 3/4, AE suspected related to study treatment: 0 n (%)
  Neutropenia, Grade All, AE suspected related to study treatment: 1 (25) n (%)
  Thrombocytopenia, Grade 3/4, AE suspected related to study treatment: 0 n (%)
  Thrombocytopenia, Grade All, AE suspected related to study treatment: 1 (25) n (%)
  Vomiting, Grade 3/4, AE suspected related to study treatment: 0 n (%)
  Vomiting, Grade All, AE suspected related to study treatment: 0 n (%)
[6]
  Anemia, Grade 3/4, AE suspected related to study treatment: 0 n (%)
  Anemia, Grade All, AE suspected related to study treatment: 2 (40) n (%)
  Appetite decreased, Grade 3/4, AE suspected related to study treatment: 0 n (%)
  Appetite decreased, Grade All, AE suspected related to study treatment: 1 (20) n (%)
  Blood creatinine increased, Grade 3/4, AE suspected related to study treatment: 0 n (%)
  Blood creatinine increased, Grade All, AE suspected related to study treatment: 3 (60) n (%)
  Diarrhea, Grade 3/4, AE suspected related to study treatment: 0 n (%)
  Diarrhea, Grade All, AE suspected related to study treatment: 1 (20) n (%)
  Fatigue, Grade 3/4, AE suspected related to study treatment: 0 n (%)
  Fatigue, Grade All, AE suspected related to study treatment: 1 (20) n (%)
  Leukopenia, Grade 3/4, AE suspected related to study treatment: 0 n (%)
  Leukopenia, Grade All, AE suspected related to study treatment: 2 (40) n (%)
  Lymphopenia, Grade 3/4, AE suspected related to study treatment: 1 (20) n (%)
  Lymphopenia, Grade All, AE suspected related to study treatment: 1 (20) n (%)
  Nausea, Grade 3/4, AE suspected related to study treatment: 0 n (%)
  Nausea, Grade All, AE suspected related to study treatment: 2 (40) n (%)
  Neutropenia, Grade 3/4, AE suspected related to study treatment: 0 n (%)
  Neutropenia, Grade All, AE suspected related to study treatment: 1 (20) n (%)
  Thrombocytopenia, Grade 3/4, AE suspected related to study treatment: 0 n (%)
  Thrombocytopenia, Grade All, AE suspected related to study treatment: 0 n (%)
  Vomiting, Grade 3/4, AE suspected related to study treatment: 0 n (%)
  Vomiting, Grade All, AE suspected related to study treatment: 2 (40) n (%)
[7]
  Anemia, Grade 3/4, AE suspected related to study treatment: 0 n (%)
  Anemia, Grade All, AE suspected related to study treatment: 2 (40) n (%)
  Appetite decreased, Grade 3/4, AE suspected related to study treatment: 0 n (%)
  Appetite decreased, Grade All, AE suspected related to study treatment: 0 n (%)
  Blood creatinine increased, Grade 3/4, AE suspected related to study treatment: 0 n (%)
  Blood creatinine increased, Grade All, AE suspected related to study treatment: 1 (20) n (%)
  Diarrhea, Grade 3/4, AE suspected related to study treatment: 0 n (%)
  Diarrhea, Grade All, AE suspected related to study treatment: 0 n (%)
  Fatigue, Grade 3/4, AE suspected related to study treatment: 0 n (%)
  Fatigue, Grade All, AE suspected related to study treatment: 1 (20) n (%)
  Leukopenia, Grade 3/4, AE suspected related to study treatment: 0 n (%)
  Leukopenia, Grade All, AE suspected related to study treatment: 1 (20) n (%)
  Lymphopenia, Grade 3/4, AE suspected related to study treatment: 0 n (%)
  Lymphopenia, Grade All, AE suspected related to study treatment: 0 n (%)
  Nausea, Grade 3/4, AE suspected related to study treatment: 0 n (%)
